This is an account of results in ChEMBL document CHEMBL1126604, “Synthesis and antiviral activity of 5-thien-2-yl-2'-deoxyuridine analogues” (1993).

SMILES strings stand for the structures. Converted amounts (≈) assume the structure as drawn. Bounds are passed on as bounds.

Holding throughout (type): functional
In experiment [1] the test system is Human alphaherpesvirus 2. Description: Minimum inhibitory concentration required to reduce herpes simplex virus-2 (HSV-2 (Lyons)) virus-induced cytopathicity by 50%. On the technique in general: Cytopathic effects are the visible damage that an infection or toxin causes in cultured cells.
Experiment [2] deals with Cell line. Description: (§1) Minimum inhibitory concentration required to reduce virus-induced cell growth by 50%. Particulars: Homo sapiens. The essentials:
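Cytotoxicity was measured as inhibition of cell growth in E6SM or HEL cells seeded in 96-well plates.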

The test system of experiment [3] is Vesicular stomatitis virus. In words: Minimum inhibitory concentration required to reduce VSV virus-induced cytopathicity by 50%.
In experiment [4] the test system is Human alphaherpesvirus 3. Description: Minimum inhibitory concentration required to reduce Varicella-Zoster virus (VZV (Oka)) virus-induced cytopathicity by 50%.
Experiment [5] has as its system Human alphaherpesvirus 1. In words: Minimum inhibitory concentration required to reduce herpes simplex virus-1 (HSV-1 (McIntyre)) virus-induced cytopathicity by 50%.
The test system of experiment [6] is Human alphaherpesvirus 3. In words: Minimum inhibitory concentration required to reduce TK-VZV (YS/R) virus-induced cytopathicity by 50%.
In experiment [7] the test system is Human alphaherpesvirus 1. Description: Minimum inhibitory concentration required to reduce thymidine kinase deficient-HSV-1 (VMW 1837) virus-induced cytopathicity by 50%.
The test system of experiment [8] is Human alphaherpesvirus 1. In words: Minimum inhibitory concentration required to reduce herpes simplex virus-1 (HSV-1 (KOS)) virus-induced cytopathicity by 50%.
Experiment [9] relates to Human alphaherpesvirus 2. In words: Minimum inhibitory concentration required to reduce herpes simplex virus-2 (HSV-2 (G)) virus-induced cytopathicity by 50%.
Experiment [10] has as its system Cell line. In words: Minimum concentration required to cause a microscopically detectable alteration of human cells morphology. The essentials:
(§2)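 Cytotoxicity read as the minimum concentration causing a microscopically detectable alteration of normal cell morphology. Cells were human embryonic skin-muscle (E6SM) or human embryonic lung (HEL), seeded in 96-well plates.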

Experiment [11] concerns Human alphaherpesvirus 2. In words: Minimum inhibitory concentration required to reduce herpes simplex virus-2 (HSV-2 (196)) virus-induced cytopathicity by 50%.
The subject of experiment [12] is Human alphaherpesvirus 1. Description: Minimum inhibitory concentration required to reduce thymidine kinase deficient-HSV-1 (B2006) virus-induced cytopathicity by 50%.
The test system of experiment [13] is Human alphaherpesvirus 1. Description: Minimum inhibitory concentration required to reduce herpes simplex virus-1 (HSV-1 (F)) virus-induced cytopathicity by 50%.
For another experiment, the system named is Vaccinia virus. In words: Minimum inhibitory concentration required to reduce vaccinia virus (VV) virus-induced cytopathicity by 50%. Particulars: Orthopoxvirus vaccinia.
A short description of experiment [14]: as §1. Particulars: Homo sapiens.
Experiment [15] deals with Human alphaherpesvirus 1. Description: Minimum inhibitory concentration required to reduce TK-HSV-1 (B2006) virus-induced cytopathicity by 50%.
In experiment [16] the test system is Cytomegalovirus. In words: Minimum inhibitory concentration required to reduce cytomegalo virus (CMV (AD-169)) virus-induced cytopathicity by 50%. The note with it: Human betaherpesvirus 5.
The subject of experiment [17] is Cytomegalovirus. In words: Minimum inhibitory concentration required to reduce cytomegalo virus (CMV (Davis)) virus-induced cytopathicity by 50%. Particulars: Human betaherpesvirus 5.
For experiment [18], the system named is Human alphaherpesvirus 3. Description: Minimum inhibitory concentration required to reduce TK-VZV (07-1) virus-induced cytopathicity by 50%.
In experiment [19] the test system is Cell line. Description: Minimum concentration required to cause a microscopically detectable alteration of cell morphology. The note with it: Homo sapiens. In short, it runs like this:
as §2

The test system of experiment [20] is Mus musculus. Description: Survival of mice after intraperitoneal infection with HSV-1 (KOS) and oral administration of 25 mg/kg at day 9. The essentials: (§3)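 Mice were infected intraperitoneally with HSV-1 (KOS), 10 mice per group. Drug was given by oral gavage once daily for 5 days, starting on the day of infection, at 25, 100 or 250 mg/kg per day. Vehicle was a 90:10 suspension of Sirupus Simplex and propylene glycol; the placebo group got the same syrup. Surviving mice were counted over 20 days.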

Experiment [21] concerns Mus musculus. In words: Survival of mice after intraperitoneal infection with HSV-1 (KOS) and oral administration of 25 mg/kg at day 6. The essentials:
as §3

Experiment [22] deals with Mus musculus. Description: Survival of mice after intraperitoneal infection with HSV-1 (KOS) and oral administration of 250 mg/kg at day 9. The essentials:
as §3

The subject of experiment [23] is Mus musculus. Description: Survival of mice after intraperitoneal infection with HSV-1 (KOS) and oral administration of 100 mg/kg at day 3. In short, it runs like this: as §3
For experiment [24], the system named is Mus musculus. In words: Survival of mice after intraperitoneal infection with HSV-1 (KOS) and oral administration of 250 mg/kg at day 6. In short, it runs like this:
as §3

The test system of experiment [25] is Mus musculus. Description: Survival of mice after intraperitoneal infection with HSV-1 (KOS) and oral administration of 25 mg/kg at day 0. The essentials:
as §3

The test system of experiment [26] is Mus musculus. In words: Survival of mice after intraperitoneal infection with HSV-1 (KOS) and oral administration of 250 mg/kg at day 0. The essentials: as §3
The test system of experiment [27] is Mus musculus. In words: Survival of mice after intraperitoneal infection with HSV-1 (KOS) and oral administration of 250 mg/kg at day 3. The essentials:
as §3

Experiment [28] relates to Mus musculus. Description: Survival of mice after intraperitoneal infection with HSV-1 (KOS) and oral administration of 100 mg/kg at day 12. In short, it runs like this:
as §3

Experiment [29] has as its system Mus musculus. Description: Survival of mice after intraperitoneal infection with HSV-1 (KOS) and oral administration of 250 mg/kg at day 12. In short, it runs like this: as §3
For experiment [30], the system named is Mus musculus. In words: Survival of mice after intraperitoneal infection with HSV-1 (KOS) and oral administration of 100 mg/kg at day 20. The essentials:
as §3

Experiment [31] relates to Mus musculus. In words: Survival of mice after intraperitoneal infection with HSV-1 (KOS) and oral administration of 100 mg/kg at day 6. In short, it runs like this: as §3
The subject of experiment [32] is Mus musculus. Description: Survival of mice after intraperitoneal infection with HSV-1 (KOS) and oral administration of 25 mg/kg at day 12. In short, it runs like this:
as §3

For experiment [33], the system named is Mus musculus. Description: Survival of mice after intraperitoneal infection with HSV-1 (KOS) and oral administration of 25 mg/kg at day 3. The essentials: as §3
Experiment [34] relates to Mus musculus. In words: Survival of mice after intraperitoneal infection with HSV-1 (KOS) and oral administration of 25 mg/kg at day 20. In short, it runs like this:
as §3

Experiment [35] deals with Mus musculus. Description: Survival of mice after intraperitoneal infection with HSV-1 (KOS) and oral administration of 250 mg/kg at day 20. The essentials: as §3
Experiment [36] concerns Mus musculus. Description: Survival of mice after intraperitoneal infection with HSV-1 (KOS) and oral administration of 100 mg/kg at day 9. In short, it runs like this: as §3
For experiment [37], the system named is Mus musculus. Description: Survival of mice after intraperitoneal infection with HSV-1 (KOS) and oral administration of 100 mg/kg at day 0. In short, it runs like this: as §3

As for `O=c1[nH]c(=O)n([C@H]2C[C@H](O)[C@@H](CO)O2)cc1-c1ccno1`, the MIC was over 400 µg/mL in the experiment with Human alphaherpesvirus 2 [1]; over 50 µg/mL in the experiment with Cell line [2]; over 400 µg/mL in [3]; 0.48 µg/mL (≈ 1.63 µM) against Human alphaherpesvirus 3 [4]; 2 µg/mL (≈ 6.77 µM) with Human alphaherpesvirus 1 [5]; 10 µg/mL (≈ 33.9 µM) with Human alphaherpesvirus 3 [6]. Besides, the MIC against Human alphaherpesvirus 1 [7] is over 400 µg/mL; against Human alphaherpesvirus 1 [8], 20 µg/mL (≈ 67.7 µM); in the experiment with Human alphaherpesvirus 2 [9], 300 µg/mL (≈ 1020 µM); with Cell line [10], 20 µg/mL (≈ 67.7 µM); in the experiment on Human alphaherpesvirus 2 [11], 300 µg/mL (≈ 1020 µM); against Human alphaherpesvirus 1 [12], 300 µg/mL (≈ 1020 µM). In addition, the MIC against Human alphaherpesvirus 1 [13] is 20 µg/mL (≈ 67.7 µM); in the experiment with Vaccinia virus, over 400 µg/mL.

On to `C#Cc1ccc(-c2cn([C@H]3C[C@H](O)[C@@H](CO)O3)c(=O)[nH]c2=O)s1`, for which the MIC is over 200 µg/mL against Human alphaherpesvirus 2 [1]; over 200 µg/mL in experiment [3]; 14 µg/mL (≈ 41.9 µM) in [14]; 0.25 µg/mL (≈ 0.748 µM) in the experiment on Human alphaherpesvirus 3 [4]; 0.2 µg/mL (≈ 0.598 µM) against Human alphaherpesvirus 1 [5]; 17 µg/mL (≈ 50.8 µM) in the experiment with Human alphaherpesvirus 3 [6]. The MIC in the experiment with Human alphaherpesvirus 1 [7] is over 200 µg/mL; with Human alphaherpesvirus 1 [8] it was 0.4 µg/mL (≈ 1.2 µM); against Human alphaherpesvirus 1 [15], over 200 µg/mL; in the experiment on Human alphaherpesvirus 2 [9], over 200 µg/mL; against Human alphaherpesvirus 2 [11], over 200 µg/mL; against Cytomegalovirus [16], over 10 µg/mL. Besides, the MIC was 0.2 µg/mL (≈ 0.598 µM) against Human alphaherpesvirus 1 [13]; over 200 µg/mL in the experiment on Vaccinia virus; over 10 µg/mL with Cytomegalovirus [17]; 5 µg/mL (≈ 15 µM) in the experiment with Human alphaherpesvirus 3 [18]; 400 µg/mL (≈ 1200 µM) against Cell line [19].

Take `O=c1[nH]c(=O)n(C2O[C@H](CO)[C@@H](O)[C@@H]2O)cc1-c1ccc(Br)s1` (some centres undefined): the MIC was 20 µg/mL (≈ 49.4 µM) in the experiment on Human alphaherpesvirus 2 [1]; over 100 µg/mL in experiment [3]; over 50 µg/mL in experiment [14]; 0.05 µg/mL (≈ 0.123 µM) in the experiment with Human alphaherpesvirus 3 [4]; 0.02 µg/mL (≈ 0.0494 µM) with Human alphaherpesvirus 1 [5]; 40 µg/mL (≈ 98.7 µM) against Human alphaherpesvirus 3 [6]. In addition, the MIC was over 100 µg/mL against Human alphaherpesvirus 1 [7]; 0.08 µg/mL (≈ 0.197 µM) in the experiment with Human alphaherpesvirus 1 [8]; 70 µg/mL (≈ 173 µM) in the experiment with Human alphaherpesvirus 2 [9]; 70 µg/mL (≈ 173 µM) with Human alphaherpesvirus 2 [11]; over 100 µg/mL against Human alphaherpesvirus 1 [12]; 30 µg/mL (≈ 74 µM) with Cytomegalovirus [16]. In addition, the MIC against Human alphaherpesvirus 1 [13] was 0.07 µg/mL (≈ 0.173 µM); in the experiment on Vaccinia virus it was 20 µg/mL (≈ 49.4 µM); with Cytomegalovirus [17], 35 µg/mL (≈ 86.4 µM); in the experiment with Human alphaherpesvirus 3 [18], 40 µg/mL (≈ 98.7 µM); with Cell line [19], over 40 µg/mL. The No. of mice stood at 2 with Mus musculus [20]; 10 with Mus musculus [21]; 5 in the experiment on Mus musculus [22]; 10 with Mus musculus [23]; 8 in the experiment on Mus musculus [24]; 10 in the experiment with Mus musculus [25]. Further, the No. of mice in the experiment with Mus musculus [26] was 10; in the experiment on Mus musculus [27] it was 10; with Mus musculus [28], 1; with Mus musculus [29] it was 5; in the experiment on Mus musculus [30] it was 1; with Mus musculus [31], 8. The No. of mice in the experiment on Mus musculus [32] is given as 2; in the experiment with Mus musculus [33] it was 10; in the experiment with Mus musculus [34] it was 2; with Mus musculus [35], 5; in the experiment with Mus musculus [36] it was 1; with Mus musculus [37] it was 10.

As for `O=c1[nH]c(=O)n([C@H]2C[C@H](O)[C@@H](CO)O2)cc1-c1ccc([N+](=O)[O-])s1`, the MIC was over 50 µg/mL with Cell line [2]; over 200 µg/mL in experiment [3]; 7 µg/mL (≈ 19.7 µM) against Human alphaherpesvirus 3 [4]; over 40 µg/mL against Human alphaherpesvirus 3 [6]; 150 µg/mL (≈ 422 µM) in the experiment on Human alphaherpesvirus 1 [7]; 2 µg/mL (≈ 5.63 µM) against Human alphaherpesvirus 1 [8]. The MIC was 150 µg/mL (≈ 422 µM) against Human alphaherpesvirus 2 [9]; over 200 µg/mL in the experiment with Cell line [10]; over 200 µg/mL in the experiment with Human alphaherpesvirus 1 [12]; over 40 µg/mL against Cytomegalovirus [16]; 150 µg/mL (≈ 422 µM) with Vaccinia virus; over 40 µg/mL against Cytomegalovirus [17]. Besides, the MIC against Human alphaherpesvirus 3 [18] stood at 40 µg/mL (≈ 113 µM).
